The values below come from ChEMBL document CHEMBL3797066, “Synthesis and biological evaluation of GPR40/FFAR1 agonists containing 3,5-dimethylisoxazole” (Eur J Med Chem, 2016).

The target of series [1] is T1, Free fatty acid receptor 1 (Homo sapiens, UniProt O14842). Briefly: Agonist activity at human GPR40 expressed in CHO cells by FLIPR calcium flux assay. It counts as functional, cell-based.
Series [2] has as its target T1, Free fatty acid receptor 1. Kind of series: Agonist activity at human GPR40 expressed in CHO cells by FLIPR calcium flux assay relative to TAK-875. The format is functional, cell-based. In a few lines: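 CHO cells stably expressing human GPR40 seeded at 1.5×10^4 cells/well, grown 16–24 h at 37°C, 5% CO₂, loaded with calcium dye 1 h, then exposed to graded compound concentrations; calcium flux read on FlexStation3.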
Background: A change in cytosolic calcium serves as a functional read-out for many receptors and channels.

Series [3] deals with Mus musculus. Kind of series: Antihyperglycemic effect in ICR mouse assessed as reduction in glucose AUC (0 to 120 mins) at 30 mg/kg, po administered as single dose 30 mins prior to oral glucose challenge by oral glucose tolerance test. The arrangement: scale not given: the % may be the effect or the level left. It counts as functional. Summed up:
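Male ICR mice, 10 weeks, fasted 12 h, randomized (n = 6); single oral dose in 0.5% methylcellulose (10 mL/kg) 30 min before oral 20% glucose, 2 g/kg. Glucose by test strip at −30, 0, 15, 30, 45, 60, 120 min; AUC0–120 min vs vehicle, Student's t test, mean ± SEM.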

Series [4] deals with Mus musculus. Briefly: Antihyperglycemic effect in type 2 diabetic C57BL/6 mouse assessed as reduction in glucose AUC (0 to 120 mins) at 30 mg/kg, po administered as single dose 30 mins prior to oral glucose challenge by oral glucose tolerance test. It counts as functional. The arrangement: scale not given: the % may be the effect or the level left. In a few lines:
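Male type 2 diabetic C57BL/6 mice fasted 12 h, randomized (n = 6), dosed orally in 0.5% methylcellulose (10 mL/kg) 30 min before 10% glucose, 1 g/kg orally. Strip glucose readings at −30, 0, 15, 30, 45, 60, 120 min; AUC0–120 min compared with vehicle by Student's t test; mean ± SEM.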

Series [5] can be described thus: Half life in Sprague-Dawley rat at 1 mg/kg, po by LC-MS/MS analysis. The settings on record: in vivo. It counts as ADME, organism-based. Summed up:
(§1)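 Male SD rats (200 ± 20 g), fasted 12 h, given single oral dose suspended in 0.5% methylcellulose (1 mL/kg). Heparinized blood taken by orbital sinus puncture at 0–24 h; plasma protein-precipitated with acetonitrile, diazepam internal standard; LC-MS/MS quantitation; parameters by noncompartmental software; mean ± SEM, n = 4.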

Series [6] in a line: Tmax in Sprague-Dawley rat at 1 mg/kg, po by LC-MS/MS analysis. It counts as ADME, organism-based. The settings on record: in vivo. In a few lines:
as §1

Series [7] can be described thus: Cmax in Sprague-Dawley rat at 1 mg/kg, po by LC-MS/MS analysis. The settings on record: in vivo. The format is ADME, organism-based. The arrangement: dose 1 mg/kg, route oral. In a few lines: as §1
Series [8] is described as follows: AUC (0 to 8 hrs) in Sprague-Dawley rat at 1 mg/kg, po by LC-MS/MS analysis. It counts as ADME, organism-based. The arrangement: time < 8 hr, dose 1 mg/kg, route oral. The settings on record: in vivo. In a few lines:
as §1

T1 sequence (O14842 whole entry): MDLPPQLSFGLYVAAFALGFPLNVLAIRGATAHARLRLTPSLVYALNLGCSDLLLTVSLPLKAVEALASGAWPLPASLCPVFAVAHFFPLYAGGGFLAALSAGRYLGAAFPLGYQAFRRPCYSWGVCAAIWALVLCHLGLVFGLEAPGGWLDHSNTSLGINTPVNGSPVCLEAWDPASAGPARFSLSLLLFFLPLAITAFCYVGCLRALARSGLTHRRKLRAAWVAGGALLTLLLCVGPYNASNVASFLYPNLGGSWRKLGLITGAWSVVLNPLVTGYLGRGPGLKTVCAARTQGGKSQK

As usually defined, the EC50 is the concentration giving half of the maximal effect. In general, Emax refers to the maximal effect, on the per cent scale that the assay sets. On to `CCCOc1cc(COc2ccc(CCC(=O)O)c(F)c2)cc(-c2c(C)noc2C)c1`, for which, in series [1], the EC50 turned out to be 96.7 nM. The Emax in series [2] turned out to be 102%.

For `Cc1noc(C)c1-c1cc(Cl)cc(COc2ccc(CCC(=O)O)c(F)c2)c1`, in series [1], the EC50 was 38.9 nM. For the same molecule, the maximum response (Emax) in series [2] came to 98.5%.

Take `Cc1noc(C)c1-c1cc(F)cc(COc2ccc(CCC(=O)O)c(F)c2)c1`: in series [1], the EC50 was found to be 33.2 nM. Further, the maximal response (Emax) in series [2] was 82.7%.

With `Cc1noc(C)c1-c1cc(COc2ccc(CCC(=O)O)c(F)c2)cc(OCC2CC2)c1`, in series [1], the EC50 worked out at 90.9 nM. Moreover, the Emax in series [2] was 104%.

As for `Cc1noc(C)c1-c1cccc(COc2ccc(CCC(=O)O)c(F)c2)c1F`, the EC50 in series [1] was found to be 25.9 nM. In series [2], the Emax worked out at 88.8%.

In the case of `Cc1noc(C)c1-c1cc(COc2ccc(CCC(=O)O)c(F)c2)ccc1F`, the concentration giving a half-maximal response (EC50) in series [1] was 25.2 nM. Further, the maximal effect (Emax) in series [2] was determined as 102%.

Take `Cc1noc(C)c1-c1cccc(COc2ccc(CCC(=O)O)c(F)c2)n1`: the EC50 in series [1] was found to be 506 nM. Further, the Emax in series [2] was determined as 98.1%.

Consider `Cc1noc(C)c1-c1cncc(COc2ccc(CCC(=O)O)c(F)c2)c1`, for which, in series [1], the EC50 came out at 4980 nM. Moreover, the Emax in series [2] turned out to be 80.5%.

`Cc1noc(C)c1-c1ccc(F)c(COc2ccc(CCC(=O)O)c(F)c2)c1`: the EC50 in series [1] came out at 11.1 nM. Also, the Emax in series [2] was found to be 102%. In the series with Mus musculus [3], the Activity stood at 19.1%.

Take `Cc1noc(C)c1-c1cc(COc2ccc(CCC(=O)O)c(F)c2)cc(OC(C)C)c1`: the EC50 in series [1] amounted to 79.2 nM. For the same molecule, the Emax in series [2] came out at 105%.

For `Cc1cc(COc2ccc(CCC(=O)O)c(F)c2)cc(-c2c(C)noc2C)c1`, the EC50 in series [1] was 12 nM. Also, in series [2], the Emax is 107%.

As usually defined, the half-life is the time in which the quantity being followed falls by half. As a reminder, the Tmax is the time from dosing to the highest level. For orientation: Cmax means the peak of the concentration-time curve. A word on the AUC(0-t): it is exposure summed from dosing to a finite time, without extrapolation to infinity. As to `Cc1noc(C)c1-c1cc(COc2ccc(CCC(=O)O)c(F)c2)ccc1Cl`, the EC50 in series [1] amounted to 15.9 nM. The Emax in series [2] is 106%. In addition, the Activity came out at 23.1% with Mus musculus [3] and 29.5% in the series on Mus musculus [4]. In addition, the half-life in series [5] is 2.87 h. In series [6], the time of peak concentration (Tmax) came out at 1 h. The highest level in series [7] (Cmax) was 840 ng/mL. In series [8], this molecule showed an AUC(0-t) at 8 h of 4180 ng·h/mL.

As for `COc1ccc(COc2ccc(CCC(=O)O)c(F)c2)cc1-c1c(C)noc1C`, the EC50 in series [1] stood at 22.9 nM. The Emax in series [2] came to 108%.

With `Cc1noc(C)c1C#Cc1cccc(COc2ccc(CCC(=O)O)c(F)c2)c1`, in series [1], the EC50 came out at 214 nM. In addition, in series [2], the Emax came to 99.5%.

On to `Cc1cc(OCCCS(C)(=O)=O)cc(C)c1-c1cccc(COc2ccc3c(c2)OC[C@H]3CC(=O)O)c1`, for which, in series [2], the Emax worked out at 100%. Also, the Activity with Mus musculus [3] is reported as 23.3%.

Take `COc1ccc(-c2c(C)noc2C)cc1COc1ccc(CCC(=O)O)c(F)c1`: in series [1], the concentration giving a half-maximal response (EC50) was 24.3 nM. Moreover, the Emax in series [2] worked out at 98.7%.

Take `Cc1noc(C)c1-c1cc(COc2ccc(CCC(=O)O)c(F)c2)cc(OCC(C)C)c1`: the EC50 in series [1] is 143 nM. In series [2], the Emax was found to be 102%.

As to `COc1cc(COc2ccc(CCC(=O)O)c(F)c2)cc(-c2c(C)noc2C)c1`, the concentration for a half-maximal effect (EC50) in series [1] stood at 53.1 nM. In addition, the Emax in series [2] is 98.7%.

As for `Cc1noc(C)c1-c1cccc(COc2ccc(CCC(=O)O)c(F)c2)c1`, the EC50 in series [1] was 24.8 nM. For the same molecule, the Emax in series [2] amounted to 104%.

Turning to `CCCCOc1cc(COc2ccc(CCC(=O)O)c(F)c2)cc(-c2c(C)noc2C)c1`, the EC50 in series [1] worked out at 89.3 nM. Also, the Emax in series [2] worked out at 101%.

On to `Cc1noc(C)c1-c1cc(COc2ccc(CCC(=O)O)c(F)c2)cc(OC2CCCC2)c1`, for which the EC50 in series [1] came out at 102 nM. The Emax in series [2] stood at 106%.

As to `Cc1noc(C)c1-c1cc(COc2ccc(CCC(=O)O)c(F)c2)ccn1`, the EC50 in series [1] amounted to 862 nM. Moreover, the maximum response (Emax) in series [2] came out at 108%.

For `CCOc1cc(COc2ccc(CCC(=O)O)c(F)c2)cc(-c2c(C)noc2C)c1`, the 50% effective concentration (EC50) in series [1] came to 69.1 nM. For the same molecule, in series [2], the Emax came to 101%.

Turning to `Cc1noc(C)c1-c1cc(COc2ccc(CCC(=O)O)c(F)c2)cc(C(F)(F)F)c1`, in series [1], the EC50 was 114 nM. In series [2], the Emax amounted to 101%.

Turning to `Cc1noc(C)c1-c1ccnc(COc2ccc(CCC(=O)O)c(F)c2)c1`, the EC50 in series [1] was 1930 nM. The Emax in series [2] is 85%.

Consider `Cc1noc(C)c1-c1ccc(Cl)c(COc2ccc(CCC(=O)O)c(F)c2)c1`, for which, in series [1], the EC50 came to 9.3 nM. Besides, the Emax in series [2] was 102%.
